Assays:
Type in all cases: functional, organism-based
Mus musculus [1] = species on record: Mus musculus; assay: Uptake Ratio of Tumor/liver (each in % ID/g) in B16/F1 Murine Melanoma-Bearing C57 Mice at 4 h
In short: (§1)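 C57 BL/6 female mice (7–8 weeks) carried B16/F1 tumours from 1×10^6 cells given s.c. in the right flank; tumours were ~500 mg at 9–10 days. Each mouse received […] of HPLC-purified, neutralized 111In-DOTA peptide via the tail vein. Mice were killed at 0.5, 2, 4 or 24 h pi. Tissues were weighed and γ-counted, expressed as % ID/g; ratios were tumor/tissue % ID/g.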

Mus musculus [2] = species on record: Mus musculus; assay: Uptake Ratio of Tumor/lungs (each in % ID/g) in B16/F1 Murine Melanoma-Bearing C57 Mice at 0.5 h
In short: (§2)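 Female C57 BL/6 mice, 7–8 weeks old, carried subcutaneous right-flank B16/F1 tumors from 1×10^6 cells and were used 9–10 days later at ~500 mg tumor weight. Each received […] of HPLC-purified, pH-neutralized ¹¹¹In-DOTA peptide by tail vein. Tumor and organs were excised at the stated time, weighed and γ-counted. Each tissue was taken as % ID/g, and tumor/normal-tissue ratios were formed from these values.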

Mus musculus [3] = species on record: Mus musculus; assay: Uptake Ratio of Tumor/blood (each in % ID/g) in B16/F1 Murine Melanoma-Bearing C57 Mice at 0.5 h; in short: as §1
Mus musculus [4] = species on record: Mus musculus; assay: Radioactivity uptake in the spleen was expressed as a percentage of the injected radioactive dose per gram of tissue (% ID/g) in B16/F1 Murine Melanoma-Bearing C57 Mice at 4 h; in short: as §1
Mus musculus [5] = species on record: Mus musculus; assay: Radioactivity uptake in the muscle was expressed as a percentage of the injected radioactive dose per gram of tissue (% ID/g) in B16/F1 Murine Melanoma-Bearing C57 Mice at 4 h; in short: as §1
Mus musculus [6] = species on record: Mus musculus; assay: Radioactivity uptake in the lungs was expressed as a percentage of the injected radioactive dose per gram of tissue (% ID/g) in B16/F1 Murine Melanoma-Bearing C57 Mice at 0.5 h; conditions: Lung; in short: as §1
Mus musculus [7] = species on record: Mus musculus; assay: Uptake Ratio of Tumor/muscle (each in % ID/g) in B16/F1 Murine Melanoma-Bearing C57 Mice at 2 h; conditions: Muscle tissue; in short: as §2
Mus musculus [8] = species on record: Mus musculus; assay: Radioactivity uptake in the liver was expressed as a percentage of the injected radioactive dose per gram of tissue (% ID/g) in B16/F1 Murine Melanoma-Bearing C57 Mice at 24 h; in short: as §1
Mus musculus [9] = species on record: Mus musculus; assay: Radioactivity uptake in the heart was expressed as a percentage of the injected radioactive dose per gram of tissue (% ID/g) in B16/F1 Murine Melanoma-Bearing C57 Mice at 4 h; in short: as §1
Mus musculus [10] = species on record: Mus musculus; assay: Radioactivity uptake in the liver was expressed as a percentage of the injected radioactive dose per gram of tissue (% ID/g) in B16/F1 Murine Melanoma-Bearing C57 Mice at 2 h; in short: as §1
Mus musculus [11] = species on record: Mus musculus; assay: Radioactivity uptake in the muscle was expressed as a percentage of the injected radioactive dose per gram of tissue (% ID/g) in B16/F1 Murine Melanoma-Bearing C57 Mice at 0.5 h; in short: as §1
Mus musculus [12] = species on record: Mus musculus; assay: Uptake Ratio of Tumor/kidneys (each in % ID/g) in B16/F1 Murine Melanoma-Bearing C57 Mice at 4 h; conditions: Kidney; in short: as §1
Mus musculus [13] = species on record: Mus musculus; assay: Radioactivity uptake in the muscle was expressed as a percentage of the injected radioactive dose per gram of tissue (% ID/g) in B16/F1 Murine Melanoma-Bearing C57 Mice at 2 h; in short: as §1
Mus musculus [14] = species on record: Mus musculus; assay: Radioactivity uptake in the tumor was expressed as a percentage of the injected radioactive dose per gram of tissue (% ID/g) in B16/F1 Murine Melanoma-Bearing C57 Mice at 4 h; in short: as §1
Mus musculus [15] = species on record: Mus musculus; assay: Radioactivity uptake in the heart was expressed as a percentage of the injected radioactive dose per gram of tissue (% ID/g) in B16/F1 Murine Melanoma-Bearing C57 Mice at 0.5 h; in short: as §1
Mus musculus [16] = species on record: Mus musculus; assay: Radioactivity uptake in the spleen was expressed as a percentage of the injected radioactive dose per gram of tissue (% ID/g) in B16/F1 Murine Melanoma-Bearing C57 Mice at 2 h; in short: as §1
Mus musculus [17] = species on record: Mus musculus; assay: Uptake Ratio of Tumor/blood (each in % ID/g) in B16/F1 Murine Melanoma-Bearing C57 Mice at 4 h; in short: as §1
Mus musculus [18] = species on record: Mus musculus; assay: Uptake Ratio of Tumor/kidneys (each in % ID/g) in B16/F1 Murine Melanoma-Bearing C57 Mice at 24 h; conditions: Kidney; in short: as §1
Mus musculus [19] = species on record: Mus musculus; assay: Radioactivity uptake in the blood was expressed as a percentage of the injected radioactive dose per gram of tissue (% ID/g) in B16/F1 Murine Melanoma-Bearing C57 Mice at 24 h; in short: as §1
Mus musculus [20] = species on record: Mus musculus; assay: Uptake Ratio of Tumor/kidneys (each in % ID/g) in B16/F1 Murine Melanoma-Bearing C57 Mice at 2 h; conditions: Kidney; in short: as §1
Mus musculus [21] = species on record: Mus musculus; assay: Uptake Ratio of Tumor/kidneys (each in % ID/g) in B16/F1 Murine Melanoma-Bearing C57 Mice at 0.5 h; conditions: Kidney; in short: as §1
Mus musculus [22] = species on record: Mus musculus; assay: Radioactivity uptake in the lungs was expressed as a percentage of the injected radioactive dose per gram of tissue (% ID/g) in B16/F1 Murine Melanoma-Bearing C57 Mice at 2 h; conditions: Lung; in short: as §1
Mus musculus [23] = species on record: Mus musculus; assay: Radioactivity uptake in the blood was expressed as a percentage of the injected radioactive dose per gram of tissue (% ID/g) in B16/F1 Murine Melanoma-Bearing C57 Mice at 2 h; in short: as §1
Mus musculus [24] = species on record: Mus musculus; assay: Radioactivity uptake in the lungs was expressed as a percentage of the injected radioactive dose per gram of tissue (% ID/g) in B16/F1 Murine Melanoma-Bearing C57 Mice at 24 h; conditions: Lung; in short: as §1
Mus musculus [25] = species on record: Mus musculus; assay: Radioactivity uptake in the liver was expressed as a percentage of the injected radioactive dose per gram of tissue (% ID/g) in B16/F1 Murine Melanoma-Bearing C57 Mice at 0.5 h; in short: as §1
Mus musculus [26] = species on record: Mus musculus; assay: Radioactivity uptake in the tumor was expressed as a percentage of the injected radioactive dose per gram of tissue (% ID/g) in B16/F1 Murine Melanoma-Bearing C57 Mice at 24 h; in short: as §1
Mus musculus [27] = species on record: Mus musculus; assay: Uptake Ratio of Tumor/blood (each in % ID/g) in B16/F1 Murine Melanoma-Bearing C57 Mice at 24 h; in short: as §1
Mus musculus [28] = species on record: Mus musculus; assay: Radioactivity uptake in the muscle was expressed as a percentage of the injected radioactive dose per gram of tissue (% ID/g) in B16/F1 Murine Melanoma-Bearing C57 Mice at 24 h; in short: as §1
Mus musculus [29] = species on record: Mus musculus; assay: Radioactivity uptake in the blood was expressed as a percentage of the injected radioactive dose per gram of tissue (% ID/g) in B16/F1 Murine Melanoma-Bearing C57 Mice at 0.5 h; in short: as §1
Mus musculus [30] = species on record: Mus musculus; assay: Uptake Ratio of Tumor/blood (each in % ID/g) in B16/F1 Murine Melanoma-Bearing C57 Mice at 2 h; in short: as §1
Mus musculus [31] = species on record: Mus musculus; assay: Radioactivity uptake in the liver was expressed as a percentage of the injected radioactive dose per gram of tissue (% ID/g) in B16/F1 Murine Melanoma-Bearing C57 Mice at 4 h; in short: as §1
Mus musculus [32] = species on record: Mus musculus; assay: Uptake Ratio of Tumor/liver (each in % ID/g) in B16/F1 Murine Melanoma-Bearing C57 Mice at 0.5 h; in short: as §1
Mus musculus [33] = species on record: Mus musculus; assay: Radioactivity uptake in the kidneys was expressed as a percentage of the injected radioactive dose per gram of tissue (% ID/g) in B16/F1 Murine Melanoma-Bearing C57 Mice at 24 h; conditions: Kidney; in short: as §1

Substance	Uptake ratio (Mus musculus [1])	Uptake ratio (Mus musculus [2])	Uptake ratio (Mus musculus [3])	ID/g (Mus musculus [4]) [%]	ID/g (Mus musculus [5]) [%]	ID/g (Mus musculus [6]) [%]	Uptake ratio (Mus musculus [7])	ID/g (Mus musculus [8]) [%]	ID/g (Mus musculus [9]) [%]	ID/g (Mus musculus [10]) [%]	ID/g (Mus musculus [11]) [%]	Uptake ratio (Mus musculus [12])	ID/g (Mus musculus [13]) [%]	ID/g (Mus musculus [14]) [%]	ID/g (Mus musculus [15]) [%]	ID/g (Mus musculus [16]) [%]	Uptake ratio (Mus musculus [17])	Uptake ratio (Mus musculus [18])	ID/g (Mus musculus [19]) [%]	Uptake ratio (Mus musculus [20])	other results
Ac-Lys(DOTA)-ReCCEHdFRWCKPV-NH2	20.8	4.7	3.8	0.19	0.017	1.51	468	0.28	0.029	0.24	0.42	0.28	0.02	6.01	0.86	0.11	88.7	0.27	0.072	0.46	Uptake ratio (Mus musculus [21]): 0.3; ID/g (Mus musculus [22]): 0.18%; ID/g (Mus musculus [23]): 0.09%; ID/g (Mus musculus [24]): 0.14%; ID/g (Mus musculus [25]): 0.66%; ID/g (Mus musculus [26]): 3.54%; Uptake ratio (Mus musculus [27]): 67.2; ID/g (Mus musculus [28]): 0.11%; ID/g (Mus musculus [29]): 1.99%; Uptake ratio (Mus musculus [30]): 175; ID/g (Mus musculus [31]): 0.29%; Uptake ratio (Mus musculus [32]): 10.7; ID/g (Mus musculus [33]): 13.4%
DOTA-ReCCEHdFRWCKPV-OH	69.1	9	6.9	0.15	0.035	1.21	174	0.17	0.12	0.15	0.39	1.1	0.054	9.27	0.68	0.2	200	0.43	0.1	1.1	Uptake ratio (Mus musculus [21]): 0.95; ID/g (Mus musculus [22]): 0.18%; ID/g (Mus musculus [23]): 0.11%; ID/g (Mus musculus [24]): 0.11%; ID/g (Mus musculus [25]): 0.45%; ID/g (Mus musculus [26]): 3.14%; Uptake ratio (Mus musculus [27]): 22.4; ID/g (Mus musculus [28]): 0.14%; ID/g (Mus musculus [29]): 1.56%; Uptake ratio (Mus musculus [30]): 143; ID/g (Mus musculus [31]): 0.14%; Uptake ratio (Mus musculus [32]): 23.1; ID/g (Mus musculus [33]): 7.35%
